Assay results as given in ChEMBL document CHEMBL4038350 (J Med Chem, 2017).
Non-standard residues stand in square brackets, D forms with d. Residues, ends and D or L forms follow the SMILES beside them.

What was measured:
Assay type in all cases: functional, cell-based
[1] = target: T1, Melanocortin receptor 3 (Mus musculus, UniProt P33033); assay: Antagonist activity at mouse melanocortin receptor 3 expressed in HEK293 cells assessed as inhibition of NDP-MSH-induced cAMP accumulation after 2 hrs by AlphaScreen assay; conditions: read-out: pA2 (converted)
T1 sequence (P33033 whole entry): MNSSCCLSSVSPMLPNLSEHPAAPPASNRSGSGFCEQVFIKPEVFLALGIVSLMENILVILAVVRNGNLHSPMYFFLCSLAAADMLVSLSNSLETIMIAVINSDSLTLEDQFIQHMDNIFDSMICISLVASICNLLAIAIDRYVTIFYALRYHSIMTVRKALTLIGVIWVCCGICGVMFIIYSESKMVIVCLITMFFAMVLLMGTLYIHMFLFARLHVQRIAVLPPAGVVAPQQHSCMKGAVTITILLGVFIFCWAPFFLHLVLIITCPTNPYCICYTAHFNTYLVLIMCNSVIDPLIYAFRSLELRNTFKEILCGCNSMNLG

[2] = target: T1, Melanocortin receptor 3; assay: Agonist activity at mouse melanocortin receptor 3 expressed in HEK293 cells assessed as increase in cAMP accumulation after 2 hrs by AlphaScreen assay
[3] = target: T2, Melanocortin receptor 4 (Mus musculus, UniProt P56450); assay: Agonist activity at mouse melanocortin receptor 4 expressed in HEK293 cells assessed as increase in cAMP accumulation after 2 hrs by AlphaScreen assay
T2 sequence (P56450 whole entry): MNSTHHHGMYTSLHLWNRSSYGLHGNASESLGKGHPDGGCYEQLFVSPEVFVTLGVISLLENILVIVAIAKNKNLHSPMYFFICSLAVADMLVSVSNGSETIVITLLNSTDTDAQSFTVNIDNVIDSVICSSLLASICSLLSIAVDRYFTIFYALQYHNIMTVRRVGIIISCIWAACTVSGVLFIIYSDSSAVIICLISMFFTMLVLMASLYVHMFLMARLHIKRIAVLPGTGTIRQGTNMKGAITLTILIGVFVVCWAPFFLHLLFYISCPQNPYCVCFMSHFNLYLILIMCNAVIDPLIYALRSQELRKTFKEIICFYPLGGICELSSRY

[4] = target: Melanocortin receptor 5 (Mus musculus, UniProt P41149); assay: Agonist activity at mouse melanocortin receptor 5 expressed in HEK293 cells assessed as increase in cAMP accumulation after 2 hrs by AlphaScreen assay
Chain of Melanocortin receptor 5 (P41149 whole entry): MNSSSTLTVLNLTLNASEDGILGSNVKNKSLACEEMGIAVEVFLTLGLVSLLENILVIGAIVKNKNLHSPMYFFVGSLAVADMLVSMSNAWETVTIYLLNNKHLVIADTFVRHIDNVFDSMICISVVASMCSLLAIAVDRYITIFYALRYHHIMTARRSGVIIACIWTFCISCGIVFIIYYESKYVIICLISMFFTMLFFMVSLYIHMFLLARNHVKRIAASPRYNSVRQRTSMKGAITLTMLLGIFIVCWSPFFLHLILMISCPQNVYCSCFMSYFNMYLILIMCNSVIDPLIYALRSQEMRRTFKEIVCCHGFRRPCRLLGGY
Method in brief: (§1)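 Donor beads and biotin-cAMP in lysis buffer followed for 2 h. The AlphaScreen signal was read. EC50 came from nonlinear least-squares fits, duplicates, at least three independent experiments.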

[5] = target: T2, Melanocortin receptor 4; assay: Antagonist activity at mouse melanocortin receptor 4 expressed in HEK293 cells assessed as inhibition of NDP-MSH-induced cAMP accumulation after 2 hrs by AlphaScreen assay; conditions: read-out: pA2 (converted)
[6] = target: Melanocyte-stimulating hormone receptor (Mus musculus) (UniProt Q01727); assay: Agonist activity at mouse melanocortin receptor 1 expressed in HEK293 cells assessed as increase in cAMP accumulation at 100 uM after 2 hrs by AlphaScreen assay relative to control
Chain of Melanocyte-stimulating hormone receptor (Mus musculus) (Q01727 whole entry, looked up): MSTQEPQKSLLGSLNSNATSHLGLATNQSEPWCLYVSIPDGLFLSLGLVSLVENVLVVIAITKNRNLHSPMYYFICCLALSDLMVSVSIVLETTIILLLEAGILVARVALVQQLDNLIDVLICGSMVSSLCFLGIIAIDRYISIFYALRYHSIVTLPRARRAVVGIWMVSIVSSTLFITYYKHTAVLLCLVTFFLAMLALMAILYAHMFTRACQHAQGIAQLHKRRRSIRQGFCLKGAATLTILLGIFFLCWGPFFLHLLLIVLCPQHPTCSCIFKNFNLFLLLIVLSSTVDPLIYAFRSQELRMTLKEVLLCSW
Method in brief: (§2)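 Cyclic peptides were dissolved in DMSO. Receptor-expressing HEK293 cells in IBMX-containing stimulation buffer (pH 7.4) were stimulated for 2 h at room temperature. cAMP was then detected by competitive AlphaScreen after a 2 h lysis/bead step. […] Values come from at least three independent experiments.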

[7] = target: Melanocyte-stimulating hormone receptor (Mus musculus, UniProt Q01727); assay: Agonist activity at mouse melanocortin receptor 1 expressed in HEK293 cells assessed as increase in cAMP accumulation after 2 hrs by AlphaScreen assay; method in brief: as §1
Chain of Melanocyte-stimulating hormone receptor (Q01727 whole entry): as the sequence (Q01727 whole entry, looked up) above

[8] = target: Melanocortin receptor 5 (Mus musculus) (UniProt P41149); assay: Inverse agonist activity at mouse melanocortin receptor 5 expressed in HEK293 cells assessed as decrease in cAMP accumulation at 100 uM after 2 hrs by AlphaScreen assay relative to control; set-up: scale not given: the % may be the effect or the level left
Chain of Melanocortin receptor 5 (Mus musculus) (P41149 whole entry): as the sequence (P41149 whole entry) above
Method in brief: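 Each replicate was normalized to its own signal at 10−10 M (basal). Where no plateau appeared, inverse agonism was reported as percent decrease from basal at 100 μM. Values are from three independent experiments.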

[9] = target: Melanocortin receptor 3 (Mus musculus) (UniProt P33033); assay: Agonist activity at mouse melanocortin receptor 3 expressed in HEK293 cells assessed as increase in cAMP accumulation at 100 uM after 2 hrs by AlphaScreen assay relative to control; method in brief: as §2
Chain of Melanocortin receptor 3 (Mus musculus) (P33033 whole entry): as the sequence (P33033 whole entry) above

[10] = target: Melanocortin receptor 5 (Mus musculus) (UniProt P41149); assay: Agonist activity at mouse melanocortin receptor 5 expressed in HEK293 cells assessed as increase in cAMP accumulation at 100 uM after 2 hrs by AlphaScreen assay relative to control; method in brief: as §2
[11] = target: Melanocortin receptor 5 (Mus musculus) (UniProt P41149); assay: Inverse agonist activity at mouse melanocortin receptor 5 expressed in HEK293 cells assessed as decrease in cAMP accumulation at 110 nM after 2 hrs by AlphaScreen assay relative to control; set-up: scale not given: the % may be the effect or the level left
Method in brief: (§3)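 In mouse MC5R-HEK293 cells, cAMP was measured by AlphaScreen after 2 h peptide exposure (10−4 to 10−13 M) at room temperature. Each replicate was normalized to its signal at 10−10 M. For sigmoidal curves, percent inverse agonism was the change from basal to the high-concentration plateau. Apparent potency was taken as the curve inflection point. Three independent experiments were run.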

[12] = target: Melanocortin receptor 5 (Mus musculus) (UniProt P41149); assay: Inverse agonist activity at mouse melanocortin receptor 5 expressed in HEK293 cells assessed as decrease in cAMP accumulation at 10 nM after 2 hrs by AlphaScreen assay relative to control; set-up: scale not given: the % may be the effect or the level left; method in brief: as §3

For `N=C(N)NCCC[C@@H]1NC(=O)[C@@H]2CCCN2C(=O)[C@H]2CCCN2C(=O)[C@H](Cc2ccccc2)NC(=O)[C@H](CCC(=O)O)NC(=O)[C@H](CC(N)=O)NC(=O)[C@H](Cc2ccccc2)NC(=O)[C@H](Cc2ccccc2)NC1=O` (cyclo(RFFNEF[dP]P)), the Kb [1] was > 3.16 µM, the EC50 [2] was > 100 µM and the EC50 [3] was > 100 µM. The EC50 [4] was > 100 µM, the Kb [5] was > 3.16 µM and the Activity [6] was 60%.
`N=C(N)NCCC[C@@H]1NC(=O)[C@@H]2CCCN2C(=O)[C@H]2CCCN2C(=O)[C@H](Cc2ccccc2)NC(=O)[C@H](CO)NC(=O)[C@H](CC(N)=O)NC(=O)[C@H](Cc2ccccc2)NC(=O)[C@H](Cc2ccccc2)NC1=O` (cyclo(RFFNSF[dP]P)) was tested, and the Kb [1] was 0.631 µM, the EC50 [7] was > 100 µM and the EC50 [2] was > 100 µM. For the same compound, the EC50 [3] was > 100 µM, the Kb [5] was 0.00631 µM and the Activity [8] was 30%.
`N=C(N)NCCC[C@@H]1NC(=O)[C@@H]2CCCN2C(=O)[C@H]2CCCN2C(=O)[C@H](Cc2ccccc2)NC(=O)CNC(=O)[C@H](CC(N)=O)NC(=O)[C@H](Cc2ccccc2)NC(=O)[C@H](Cc2ccccc2)NC1=O` (cyclo(RFFNGF[dP]P)) was tested, and the Kb [1] was > 3.16 µM, the EC50 [7] was > 100 µM and the EC50 [2] was > 100 µM. For the same compound, the EC50 [3] was > 100 µM, the Kb [5] was 0.794 µM and the Activity [8] was 35%.
`N=C(N)NCCC[C@@H]1NC(=O)[C@@H]2CCCN2C(=O)[C@H]2CCCN2C(=O)[C@H](Cc2ccccc2)NC(=O)[C@H](CCCCN)NC(=O)[C@H](CC(N)=O)NC(=O)[C@H](Cc2ccccc2)NC(=O)[C@H](Cc2ccccc2)NC1=O` was tested, and the Kb [1] was > 3.16 µM, the EC50 [3] was > 100 µM and the Kb [5] was 0.776 µM. The Activity [6] was 60%, the Activity [9] was 45% and the Activity [10] was 45%.
For `C[C@@H]1NC(=O)[C@H](CC(=O)O)NC(=O)[C@H](Cc2ccccc2)NC(=O)[C@H](Cc2ccccc2)NC(=O)[C@H](CCCNC(=N)N)NC(=O)[C@@H]2CCCN2C(=O)[C@H]2CCCN2C(=O)[C@H](Cc2ccccc2)NC1=O`, the Kb [1] was > 3.16 µM, the EC50 [7] was > 100 µM and the EC50 [2] was > 100 µM. The EC50 [3] was > 100 µM, the Kb [5] was 0.162 µM and the Activity [8] was 25%.
In the case of `CCCC[C@@H]1NC(=O)[C@H](Cc2ccccc2)NC(=O)[C@H](Cc2ccccc2)NC(=O)[C@H](CCCNC(=N)N)NC(=O)[C@@H]2CCCN2C(=O)[C@H]2CCCN2C(=O)[C@H](Cc2ccccc2)NC(=O)[C@H](C)NC1=O`, the Kb [1] is reported as > 3.16 µM, the EC50 [7] is reported as > 100 µM and the EC50 [2] is reported as > 100 µM. The EC50 [3] was > 100 µM, the EC50 [4] was > 100 µM and the Kb [5] was 0.126 µM.
With `C[C@@H]1NC(=O)[C@@H](CN)NC(=O)[C@H](Cc2ccccc2)NC(=O)[C@H](Cc2ccccc2)NC(=O)[C@H](CCCNC(=N)N)NC(=O)[C@@H]2CCCN2C(=O)[C@H]2CCCN2C(=O)[C@H](Cc2ccccc2)NC1=O` the Kb [1] was 0.2 µM, the EC50 [7] was > 100 µM and the EC50 [2] was > 100 µM. The Activity [11] was 10%.
In the case of `CC(C)C[C@@H]1NC(=O)[C@H](Cc2ccccc2)NC(=O)[C@H](Cc2ccccc2)NC(=O)[C@H](CCCNC(=N)N)NC(=O)[C@@H]2CCCN2C(=O)[C@H]2CCCN2C(=O)[C@H](Cc2ccccc2)NC(=O)[C@H](C)NC1=O` (cyclo(RFFLAF[dP]P)), the Kb [1] is reported as 2 µM, the EC50 [7] is reported as > 100 µM and the EC50 [2] is reported as > 100 µM. The EC50 [3] was > 100 µM, the Kb [5] was 0.0457 µM and the Activity [11] was 20%.
For `C[C@@H]1NC(=O)[C@H](Cc2c[nH]cn2)NC(=O)[C@H](Cc2ccccc2)NC(=O)[C@H](Cc2ccccc2)NC(=O)[C@H](CCCNC(=N)N)NC(=O)[C@@H]2CCCN2C(=O)[C@H]2CCCN2C(=O)[C@H](Cc2ccccc2)NC1=O`, the Kb [1] was 0.347 µM, the EC50 [7] was > 100 µM and the EC50 [2] was > 100 µM. For the same compound, the EC50 [3] was > 100 µM and the Activity [12] was 15%.
